Assays:
[1] = test system: Rattus norvegicus; assay: Inhibition of antigen-induced […] at a dose of 25 mg/kg in passive cutaneous anaphylaxis in the male Sprague-Dawley rats; assay type: functional
Procedure, shortened: (§1)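 IgE antiserum was raised in male Sprague-Dawley rats with im ovalbumin/aluminum hydroxide plus ip B. pertussis. Naive rats were sensitized intradermally at dorsal sites (antiserum 1:20). After 48 h, groups of four received oral compound or vehicle (1% methylcellulose). 10 min later, iv challenge with 4 mg ovalbumin in 1% Evans blue; blued wheal areas measured at 30 min; Student's t test.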

[2] = species: Rattus norvegicus; assay: Concentration required to inhibit antigen-induced release of histamine (AIR) by 50% from passively sensitized rat mast cells; assay type: functional, cell-based; details: read-out: I50
Procedure, shortened: (§2)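 Washed rat mast cells, passively sensitized in vitro with rat anti-ovalbumin serum, washed again, then challenged with ovalbumin; histamine release measured. Compounds dissolved in Me2SO (final 0.17%). I50 read from concentration-dependent inhibition; number of experiments in parentheses. DSCG positive control in every experiment.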

[3] = test system: Rattus norvegicus; assay: Effective dose against passive cutaneous anaphylaxis in rat when administered perorally.; assay type: functional; details: po; procedure, shortened: as §1
[4] = test system: Rattus norvegicus; assay: Effective dose against passive cutaneous anaphylaxis when administered perorally.; assay type: functional; details: po; procedure, shortened: as §1
[5] = test system: Rattus norvegicus; assay: Percent Inhibition of antigen-induced release of histamine at a dose of 50 mg/kg in passive cutaneous anaphylaxis in the male Sprague-Dawley rats; assay type: functional; procedure, shortened: as §1
[6] = species: Rattus norvegicus; assay: Concentration required to inhibit antigen-induced release of histamine (AIR) by 50% from passively sensitized rat mast cells at p<0.01; assay type: functional, cell-based; details: Mast cell, read-out: I50; procedure, shortened: as §2
[7] = test system: Rattus norvegicus; assay: Inhibition of antigen-induced release of histamine at a dose of 50 mg/kg in passive cutaneous anaphylaxis in the male Sprague-Dawley rats; assay type: functional; procedure, shortened: as §1
[8] = test system: Rattus norvegicus; assay: Effective dose against passive anaphylaxis in rat when administered intraperitoneally.; assay type: functional; details: ip
[9] = test system: Rattus norvegicus; assay: Effective dose against passive cutaneous anaphylaxis in rat when administered intraperitoneally.; assay type: functional; details: ip

Compound	inhibition in vivo at 25 mg/kg [1] [%]	IC50 [2] [µM]	inhibition in vivo at 50 mg/kg [5] [%]	also measured
O=c1[nH]c2cc(Cl)ccc2oc1=O	14	–	–	–
COc1ccc2oc(=O)c(=O)[nH]c2c1	21	15	–	–
O=c1[nH]c2cc3[nH]c(=O)c(=O)oc3cc2oc1=O	13	3	–	ED50 [3]: > 125 mg/kg
O=c1[nH]c2cc(C(F)(F)F)ccc2oc1=O	20	100	–	–
O=c1[nH]c2cc3oc(=O)c(=O)[nH]c3cc2oc1=O	0	1.2	–	ED50 [3]: > 125 mg/kg
C=CCc1cc(OC)c2oc(=O)c(=O)[nH]c2c1	77	10	–	ED50 [4]: 7 mg/kg
O=c1[nH]c2cc3ccccc3cc2oc1=O	11	–	45	IC50 [6]: 45 µM
O=c1[nH]c2cc3c(cc2oc1=O)CCCC3	15	10	–	ED50 [3]: 96 mg/kg
COc1ccc2[nH]c(=O)c(=O)oc2c1	33	28	–	–
COC(=O)c1cc(OC)c2oc(=O)c(=O)[nH]c2c1	35	3.4	–	–
COc1cc2[nH]c(=O)c(=O)oc2cc1OC	45	30	100	ED50 [3]: 20 mg/kg
CCOC(=O)C(=O)Nc1ccc2oc(=O)c(=O)[nH]c2c1	–	60	–	–
Cc1ccc2[nH]c(=O)c(=O)oc2c1	–	32	97	–
COc1cccc2[nH]c(=O)c(=O)oc12	88	7	89	ED50 [3]: 14 mg/kg
CCOC(=O)c1ccc2oc(=O)c(=O)[nH]c2c1	0	10	–	–
O=c1[nH]c2ccccc2oc1=O	–	42	70	–
O=c1[nH]c2c(ccc3ccccc32)oc1=O	–	< 100	18	–
N#Cc1ccc2[nH]c(=O)c(=O)oc2c1	–	15	–	inhibition in vivo at 50 mg/kg [7]: 14%; ED50 [8]: 23 mg/kg
O=c1[nH]c2cc([N+](=O)[O-])ccc2oc1=O	–	0.8	91	inhibition in vivo at 50 mg/kg [7]: 24%
O=C(O)c1ccc2[nH]c(=O)c(=O)oc2c1	7	16	83	–
O=c1[nH]c2ccc(O)cc2oc1=O	–	170	–	–
O=C([O-])c1cc(=O)c2c(OCC(O)COc3cccc4oc(C(=O)[O-])cc(=O)c34)cccc2o1.[Na+].[Na+] [CROMOLYN SODIUM]	–	4.5	–	ED50 [9]: 6 mg/kg

From ChEMBL document CHEMBL1123064, “[1,4]Benzoxazine-2,3-diones as antiallergic agents” (J Med Chem, 1985)
